Test [1] relates to HaCaT. Kind of test: Mitotic arrest in human HaCaT cells at 5 uM after 24 hrs using propidium iodide by flow cytometry. It is filed as functional, cell-based. A digest of the protocol: (§1)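 Exponentially growing cells given 5×10^-6 M for 24 h, with 0.5% DMSO vehicle control. Cells detached with gentle Accutase, then stained in suspension with propidium iodide 0.05 mg/mL in citrate buffer with Nonidet P40 for 1 h at 4 °C. FACS on 20,000 cells for G1/S/G2/M distribution; run in triplicate.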
In general terms: In flow cytometry, cells or beads pass a laser one at a time.

The nature of test [2]: Inhibition of sheep brain tubulin assembly compound incubated for 10 mins at 37 degC followed by 5 mins incubation at 0 degC by turbidimetry. The arrangement: species or system Ovis aries.
In test [3] the test system is SKv-a. Kind of test: Mitotic arrest in human SKv-a cells at 5 uM after 24 hrs using propidium iodide by flow cytometry. Type of test: functional, cell-based. The gist of the method: as §1
Test [4] concerns HaCaT. The experiment in a line: Induction of microtubule depolymerization in human HaCaT cells at 10 '-6 M by confocal microscopy. It is filed as cell-based.
Test [5] relates to SKv-a. Kind of test: Induction of microtubule depolymerization in human SKv-a cells at 10 '-6 M by confocal microscopy. Type of test: cell-based.
For test [6], the system named is SKv-a. Kind of test: Induction of morphological changes in human SKv-a cells assessed as cell rounding at 10 '-6 M by confocal microscopy. Type of test: functional, cell-based. A digest of the protocol: (§2)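 Cells were fixed and immunostained for beta-tubulin with a monoclonal antibody, then detected with goat anti-mouse FITC secondary. Confocal optical sections were taken at ×63 objective magnification. Vehicle-treated controls were imaged in parallel.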

Test [7] deals with HaCaT. Kind of test: Antiproliferative activity against human HaCaT cells assessed as cell viability by MTT assay. Type of test: functional, cell-based. The gist of the method:
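MTT read-out of metabolic activity, taken as the number of viable cells remaining after 72 h continuous exposure of cultured keratinocytes.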
(In general: Tetrazolium dyes change colour on reduction, which living cells bring about.)

Test [8] concerns HaCaT. The experiment in a line: Induction of morphological changes in human HaCaT cells assessed as cell detachment at 10 '-6 M by confocal microscopy. It is filed as functional, cell-based. A digest of the protocol: as §2
Test [9] has as its system HaCaT. The experiment in a line: Induction of morphological changes in human HaCaT cells assessed as cell rounding at 10 '-6 M by confocal microscopy. It is filed as functional, cell-based. A digest of the protocol: as §2
Test [10] deals with SKv-a. Kind of test: Induction of morphological changes in human SKv-a cells assessed as cell detachment at 10 '-6 M by confocal microscopy. It is filed as functional, cell-based. A digest of the protocol:
as §2

For test [11], the system named is HaCaT. Kind of test: Induction of morphological changes in human HaCaT cells assessed as loss of radial distribution of structured microtubules at 10 '-6 M by confocal microscopy. Type of test: functional, cell-based. The gist of the method: as §2
The nature of test [12]: Induction of morphological changes in human SKv-a cells assessed as loss of radial distribution of structured microtubules at 10 '-6 M by confocal microscopy. It is filed as functional, cell-based. The gist of the method: as §2
For test [13], the species on record is Ovis aries. The experiment in a line: Inhibition of sheep brain tubulin assembly at 32 uM incubated for 10 mins at 37 degC followed by 5 mins incubation at 0 degC by turbidimetry.

The source made the active and inactive calls. The calls are words filed in the database; no cut-off is given here.

As a reminder, the IC50 is the concentration at which inhibition is half-maximal. The inhibition is the relative decrease from the control value, in per cent.

`COc1cc(/C=C/c2cc3ccccc3s2)cc(OC)c1OC`: the result in [1], in test [3], in test [4] and in test [5] was Active. This compound also displayed an IC50 in [2] of 8400 nM.

With `COc1cc2c(c(OC)c1OC)-c1ccc(OC)c(=O)cc1[C@@H](NC(C)=O)CC2` [COLCHICINE], the outcome in test [6], in test [4], in test [8], in [5], in test [9] and in [10] was Active. Also, the outcome in test [11] and in [12] was Active. Besides, the IC50 in [7] was determined as 12 nM.

`COc1cc(/C=C\c2cc3ccccc3o2)cc(OC)c1OC` gave an IC50 in test [2] of 9600 nM.

For the compound `COc1cc(/C=C/c2cc3ccccc3o2)cc(OC)c1OC`, the inhibition in [13] turned out to be 23%.

As to `COc1ccc(/C=C\c2cc(OC)c(OC)c(OC)c2)cc1O` [COMBRETASTATIN A4], the result in test [4] and in test [5] was Active. For the same compound, in test [7], the half-inhibitory concentration (IC50) was 1 nM.

For the compound `COc1cc(/C=C\c2cc3ccccc3[nH]2)cc(OC)c1OC`, the half-maximal inhibitory concentration (IC50) in test [2] is 21000 nM.

`COc1cc([C@@H]2c3cc4c(cc3C[C@H]3COC(=O)[C@@H]32)OCO4)cc(OC)c1OC` [DESOXYPODOPHYLLOTOXIN] displayed an IC50 in [2] of 1700 nM.

With `COc1cc(/C=C\c2cc3ccccc3s2)cc(OC)c1OC`, the outcome in test [1], in test [3], in test [6], in [4], in test [8] and in [5] was Active. In addition, the result in test [9], in test [10], in test [11] and in [12] was Active. Moreover, the values for the IC50 in test [2] and in test [7] were 2600 nM and 16 nM, respectively.
